The values that follow come from ChEMBL document CHEMBL4513216, “Probing the Open Global Health Chemical Diversity Library for Multistage-Active Starting Points for Next-Generation Antimalarials” (ACS Infect Dis, 2020).

Each structure is given as a SMILES string.

The data set is described as follows: Toxicity liver stage against HepG2, at 10uM. It is filed as cell-based. On the set-up: test concentration 10 uM, cell line HepG2-A16-CD81EGFP. The following applies: human, HepG2-A16-CD81EGFP cells; read-out: INHIBITION
The method, boiled down: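 Uninfected HepG2-A16-CD81EGFP cells, 3 × 10^3 per well, 1536-well, plated on prespotted compound at 10 μM final, parasite-free screening media added to match infected plates; puromycin 10 μM positive, DMSO 0.5% negative; run in parallel with 48 h PbLuc assay at 37 °C, 5% CO2; viability by CellTiter-Glo luminescence, normalized to controls.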
`COC(=O)[C@@H]1Cc2[nH]cnc2CN1Cc1cc2ccccc2o1`: the cytotoxicity at 10 µM was determined as 0.994%. The value for `N#CCCN1CC(O)CN(C(=O)c2cccc(C(F)(F)F)c2)CC1=O` (stereo not given) was 7.84%. In the case of `O=S(=O)(c1cccs1)N1CCN(Cc2nc(-c3ccco3)cs2)CC1` it was 21.2%. The value for `c1csc(CN2CCc3nc(N4CCOCC4)nc(NC4CC4)c3C2)n1` was 0.0529%. For `Cn1nnc2c1CCN(S(C)(=O)=O)C2COCC1CC1` (stereo not given), the cytotoxicity at 10 µM is -4.6%. For `c1cncc(-c2ccc3c(c2)CCC32CCNCC2)c1`, the cytotoxicity at 10 µM was -10.3%. Regarding `CC(C)N1c2sc(-c3ccccc3)nc2CC1C(=O)NC1CCCC1` (stereo not given), the cytotoxicity at 10 µM came out at 10.3%. The value for `Cc1ccnc(OC[C@@]23CCO[C@@H]2CCN(S(C)(=O)=O)C3)n1` was 9.34%; that for `Oc1nnc(-c2ccccc2)c2sc(N3CCCCC3)nc12` was -1.81%. The value for `O=c1c2cc3c(cc2nnn1Cc1ccccc1Cl)OCCO3` was 9.32%; that for `Cc1nc(NCCCn2cccn2)c2c(n1)c(C)nn2C` was 6.64%; that for `CCc1noc(CCC(=O)N[C@@H]2CC[C@@H](n3ccnc3C)[C@@H]2O)n1` was -20.5%. As to `COc1ccc(CN(C)[C@@H]2CN(C(=O)c3cncs3)C[C@H]2O)cc1`, the cytotoxicity at 10 µM was -12.4%. `Cc1cnc(N)c(C(=O)C2CCN(C(=O)c3ccccc3F)CC2)c1`: the cytotoxicity at 10 µM was determined as 9.96%. The value for `CC(=O)N1CC2(CCN(Cc3ccc(Cl)cc3)C2)Cc2ccccc21` (stereo not given) was 7.74%; that for `CSC1(CNC(=O)N(C)Cc2ccc(C)s2)CCOCC1` was -46.5%; that for `O=C(CN1CCc2cncnc2C1)NC(C1CC1)C1CC1` was -5.42%. For the molecule `COCC(=O)N[C@H](C(=O)NC(C)c1cc(C)ccc1C)C(C)C` (stereo not given in full), the cytotoxicity at 10 µM worked out at 0.341%. With `CN1CCOC(CNC(=O)C2(c3ccccc3)CCC2)C1` (stereo not given), the cytotoxicity at 10 µM turned out to be 6.17%.

For `Cc1c(NC(C)C(C)C)cccc1C(=O)NCc1nccn1C` (stereo not given), the cytotoxicity at 10 µM is -5.99%. In the case of `COc1ccc(C(O)CN2CC(n3cc(C)cn3)C2)cc1` (stereo not given) it was 4.52%; in that of `CCN(CC)S(=O)(=O)N1CCCN(CC(=O)NC(C)C)CC1`, 2.75%. In the case of `Cc1ccc(C2CN(c3nnc(C(F)F)s3)CCO2)c(C)c1` (stereo not given) it was 3.28%; in that of `N#Cc1ccc(C(=O)NS(=O)(=O)c2ccc(C#N)c(Cl)c2)cc1`, 5.44%; in that of `CCN(Cc1ccoc1)C(=O)NC1CCN(CC=C(C)C)CC1`, -3.89%. For `Cc1nn(-c2ccccc2)nc1C(=O)NCC(c1ccsc1)N(C)C` (stereo not given), the cytotoxicity at 10 µM is -22.3%. The value for `COCCC1(CNC(=O)Nc2ccnc(C)c2)CCCC1` was 2.12%; that for `OC(CN1CCN(CCOCC(F)(F)F)CC1)c1ccccc1` (stereo not given) was -7.99%; that for `CCCn1nccc1NC(=O)c1ccc(Cl)c(N2CCNC2=O)c1` was -5.07%. For the molecule `CCC(Nc1ccc(CCN2CCCCC2)cc1)C(N)=O` (stereo not given), the cytotoxicity at 10 µM worked out at 4.47%.

Regarding `NC1CCCN(Cc2cccc(C(F)(F)F)c2)C1=O` (stereo not given), the cytotoxicity at 10 µM was found to be 5.85%. The value for `CC(CNC(=O)c1cnc[nH]1)Oc1ccccc1Br` (stereo not given) was 2.74%. In the case of `Cc1ccc(C)c(C(=O)CN2C(=O)c3ccccc3CS2(=O)=O)c1` it was -8.42%; in that of `CNc1cc(N2CCCC2CNCc2ccc(Cl)o2)ncn1` (stereo not given), -11.6%.

Regarding `O=C(c1ccoc1)N1CCn2cnc(COCC3CC3)c2C1`, the cytotoxicity at 10 µM was -71.9%. Regarding `CCn1nc(CC(C)C)cc1C(=O)N1CC(c2ccncc2)C1`, the cytotoxicity at 10 µM is -6.38%. On to `Cc1nc2[nH]cc(C(=O)N3CCCCC3c3ccc(F)cc3)c(=O)n2n1` (stereo not given), for which the cytotoxicity at 10 µM was 3.63%. In the case of `COc1cccc2c1OCC(Cc1cc(C(=O)N3CCCC3)ccn1)C2` (stereo not given) it was 5.15%; in that of `CN(Cc1ccc(CCC(C)(C)O)cc1)Cc1cccnc1`, 15%. The value for `Cc1cc(C2CCC2)nc(NCC(C)(C)N2CCCC2)n1` was -0.21%; that for `CN(CCNC(=O)c1cnc(-c2ccccc2)nc1)S(C)(=O)=O` was 4.3%; that for `CCCn1ccnc1CN1CCCC1c1ccccn1` (stereo not given) was -7.25%. On to `Cc1ccc(C(=O)N2CC(c3cccnc3)C2)cc1N1CCNC1=O`, for which the cytotoxicity at 10 µM is -4.57%.

As to `CC1=NN(CC(=O)N2CC[C@@H]3[C@@H](CCC(=O)N3CC(C)C)C2)CC1`, the cytotoxicity at 10 µM amounted to 0.88%.

On to `CCC(C(=O)NCCc1nc(C)cc(C(F)(F)F)n1)n1cccn1` (stereo not given), for which the cytotoxicity at 10 µM was -9.77%. In the case of `CSCCCNc1ncnc2cccc(F)c12` it was 0.721%; in that of `CCc1ccccc1OCCN1C[C@@H](NS(C)(=O)=O)[C@H](C(C)C)C1`, -47.5%. In the case of `Cn1ccnc1CN1CCN(CC2CC2)[C@@H]2CS(=O)(=O)C[C@@H]21` it was 1.02%; in that of `CN(C)C(=O)c1ccc(C2CCCN2C(=O)CCC2=NNC(=O)CC2)s1` (stereo not given), 9.19%.

For the molecule `O=C(Cc1ccsc1)N1CCC(Cn2cc(CCO)nn2)CC1`, the cytotoxicity at 10 µM was 1.67%. In the case of `COc1cc(C)sc1C(=O)N1CC(c2cccnc2)C1` it was -8.97%. For the molecule `CCN(CC)Cc1ccc(C(=O)N2CCCC2c2cnn(C)c2)o1` (stereo not given), the cytotoxicity at 10 µM stood at 3.51%. In the case of `CCOCCCn1c(NC(=O)c2cnc(C)s2)nc2ccccc21` it was -30%; in that of `NC(=O)C1CCN(C(=O)c2ccc(OCc3cscn3)cc2)CC1`, -10.6%.

On to `CC(c1nc(C2CC2)no1)N1CCN(Cc2ccc(C#N)cc2)CC1` (stereo not given), for which the cytotoxicity at 10 µM was found to be 3.71%. `CC1CN(Cc2nccn2C)CCN1c1ccc2nncn2n1` (stereo not given): the cytotoxicity at 10 µM was -8.52%. Regarding `Cc1cnn(CCNCC(=O)NCCOc2ccccc2)c1`, the cytotoxicity at 10 µM was -14%. Take `O=C(CN1CCCC1Cn1cncn1)NCCc1c(F)cccc1F` (stereo not given): the cytotoxicity at 10 µM is -6.24%.

As for `CC(=O)Nc1ccc(S(=O)(=O)NC(=O)CCC2CCCO2)cc1` (stereo not given), the cytotoxicity at 10 µM was -5.11%. Turning to `CC(C)CC(=O)N1CCC2(CC1)COCCN2Cc1ccc(F)cc1`, the cytotoxicity at 10 µM was -77.1%.

Consider `Cc1noc(C)c1CN1CCc2ncc(CN(C)C)n2CC1`, for which the cytotoxicity at 10 µM is 8.46%. The value for `CCO[C@@H]1C[C@H]2CN(S(=O)(=O)c3cccs3)CCN2C1` was 8.52%; that for `O=C(C[C@@H]1COC[C@H]2CN(C3CCCC3)C[C@@H]12)N1CCCCO1` was 7.92%. The value for `Cc1nnc(N2CCCC3(CN(Cc4ccc(F)cc4)CCO3)C2)o1` (stereo not given) was -6.63%; that for `COc1ccc(CN2CCCn3cnc(COC(C)C)c3C2)cc1` was -74.9%; that for `CN(C)S(=O)(=O)N1CC[C@]2(C[C@H](OCc3ccccn3)CO2)C1` was 11.6%. `c1coc(COCc2ncn3c2CN(Cc2cccs2)CCC3)c1`: the cytotoxicity at 10 µM was -76.2%. For the molecule `CCCC(=O)N1CC[C@@H]2[C@H](CC1)N(Cc1cccc(C)n1)CCS2(=O)=O`, the cytotoxicity at 10 µM was -2.88%. The value for `CCn1c(Cn2cncn2)nnc1C1CCN(CC2[C@H]3CNC[C@@H]23)CC1` (stereo not given in full) was 6.77%.

In the case of `COCC(=O)NCC1(COc2cccnc2)C[C@@H](O)[C@@H](O)C1` (stereo not given in full), the cytotoxicity at 10 µM came out at 2.52%.
